# From ChEMBL document CHEMBL1799942, “Design, synthesis and antifungal activities of novel 1,2,4-triazole derivatives” (2011)
# Legend:
# Assay type in all cases: functional
# Candida albicans = assay: Antifungal activity against Candida albicans ATCC Y0109 after 24 hrs by micro-broth dilution method; conditions: ATCC Y0109, 24 h
# Summary of the method: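 Micro-broth dilution per NCCLS M27-A2 on the quality-control standard strain ATCC Y0109, included in each assay. Compounds were dissolved in DMSO, serially diluted in growth medium, inoculated and incubated at 35 °C, with growth read at 24 h. MIC80 is the first well showing roughly 80% growth reduction versus the drug-free well.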
# Candida parapsilosis = assay: Antifungal activity against Candida parapsilosis ATCC 0306392 by micro-broth dilution method; conditions: Lodderomyces parapsilosis
# Summary of the method: (§1)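 Micro-broth dilution per NCCLS M27-A2. The C. parapsilosis strain is the ATCC 0306392 quality-control standard tested in each assay; the C. tropicalis strain is a clinical isolate. Compounds were in DMSO, serially diluted in growth medium, inoculated and incubated at 35 °C. MIC80 is the first well with about 80% growth reduction relative to the drug-free well.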
# Candida tropicalis = assay: Antifungal activity against Candida tropicalis by micro-broth dilution method; summary of the method: as §1
# Cryptococcus neoformans = assay: Antifungal activity against Cryptococcus neoformans ATCC BLS108 after 72 hrs by micro-broth dilution method; conditions: ATCC BLS108, 72 h
# Summary of the method: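 NCCLS M27-A2 microdilution on the ATCC BLS108 quality-control strain, tested in every assay. Compounds were taken up in DMSO, serially diluted in growth medium, inoculated and incubated at 35 °C. Growth was scored at 72 h. MIC80 is the first well with about 80% lower growth than the drug-free control well.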
# Aspergillus fumigatus = assay: Antifungal activity against Aspergillus fumigatus after 7 days by micro-broth dilution method; conditions: 168 h
# Summary of the method: (§2)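 Broth microdilution following the NCCLS yeast reference method (M27-A2), run on clinical isolates of filamentous fungi. Compounds were dissolved in DMSO, serially diluted in growth medium, inoculated and incubated at 35 °C. Growth was read at 7 days. MIC80 is the first well with about 80% less growth than the drug-free well.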
# Trichophyton rubrum = assay: Antifungal activity against Trichophyton rubrum after 7 days by micro-broth dilution method; conditions: 168 h; summary of the method: as §2
# [1] = Antifungal activity against Fonsecaea compacta by micro-broth dilution method; summary of the method: as §2
# Nannizzia gypsea = assay: Antifungal activity against Microsporum gypseum after 7 days by micro-broth dilution method; conditions: 168 h; summary of the method: as §2
Compound,MIC80 (Candida albicans),MIC80 (Candida parapsilosis),MIC80 (Candida tropicalis),MIC80 (Cryptococcus neoformans),MIC80 (Aspergillus fumigatus),MIC80 (Trichophyton rubrum),MIC80 [1],MIC80 (Nannizzia gypsea)
O=C(Nc1ccc(N2CCN(CC(O)(Cn3cncn3)c3ccc(F)cc3F)CC2)cc1)C(F)(F)Cl (racemic),0.00097 µg/mL,0.0039 µg/mL,0.0039 µg/mL,0.0625 µg/mL,1 µg/mL,0.0156 µg/mL,0.0625 µg/mL,0.0039 µg/mL
O=C(Nc1ccc(N2CCN(CC(O)(Cn3cncn3)c3ccc(F)cc3F)CC2)cc1)C(F)(F)F (racemic),0.00097 µg/mL,0.0039 µg/mL,0.00097 µg/mL,0.0156 µg/mL,1 µg/mL,0.0156 µg/mL,0.0156 µg/mL,0.0039 µg/mL
CCC(=O)Nc1ccc(N2CCN(CC(O)(Cn3cncn3)c3ccc(F)cc3F)CC2)cc1 (racemic),0.0156 µg/mL,0.0156 µg/mL,0.0156 µg/mL,1 µg/mL,4 µg/mL,0.0625 µg/mL,0.25 µg/mL,0.25 µg/mL
CCCC(=O)Nc1ccc(N2CCN(CC(O)(Cn3cncn3)c3ccc(F)cc3F)CC2)cc1 (racemic),0.00097 µg/mL,0.0156 µg/mL,0.0625 µg/mL,0.25 µg/mL,4 µg/mL,0.0625 µg/mL,0.25 µg/mL,0.0625 µg/mL
CC(C)C(=O)Nc1ccc(N2CCN(CC(O)(Cn3cncn3)c3ccc(F)cc3F)CC2)cc1 (racemic),0.0039 µg/mL,0.0156 µg/mL,0.0156 µg/mL,1 µg/mL,4 µg/mL,0.25 µg/mL,0.25 µg/mL,0.0625 µg/mL
CCCCC(=O)Nc1ccc(N2CCN(CC(O)(Cn3cncn3)c3ccc(F)cc3F)CC2)cc1 (racemic),0.0156 µg/mL,0.0625 µg/mL,0.0625 µg/mL,0.25 µg/mL,1 µg/mL,0.0625 µg/mL,0.25 µg/mL,0.25 µg/mL
CCCCCC(=O)Nc1ccc(N2CCN(CC(O)(Cn3cncn3)c3ccc(F)cc3F)CC2)cc1 (racemic),0.0156 µg/mL,0.25 µg/mL,0.25 µg/mL,1 µg/mL,> 64 µg/mL,0.0625 µg/mL,1 µg/mL,0.0625 µg/mL
CC(C)(C)C(=O)Nc1ccc(N2CCN(CC(O)(Cn3cncn3)c3ccc(F)cc3F)CC2)cc1 (racemic),0.0156 µg/mL,0.0156 µg/mL,0.0156 µg/mL,0.25 µg/mL,16 µg/mL,0.0039 µg/mL,1 µg/mL,0.0156 µg/mL
CCCCCCC(=O)Nc1ccc(N2CCN(CC(O)(Cn3cncn3)c3ccc(F)cc3F)CC2)cc1 (racemic),0.00097 µg/mL,0.0156 µg/mL,0.0156 µg/mL,0.0625 µg/mL,> 64 µg/mL,0.0039 µg/mL,0.0625 µg/mL,0.0039 µg/mL
CCCCCCCC(=O)Nc1ccc(N2CCN(CC(O)(Cn3cncn3)c3ccc(F)cc3F)CC2)cc1 (racemic),0.0156 µg/mL,0.0625 µg/mL,0.0625 µg/mL,0.0625 µg/mL,1 µg/mL,0.0625 µg/mL,1 µg/mL,0.0156 µg/mL
CCCCCCCCCC(=O)Nc1ccc(N2CCN(CC(O)(Cn3cncn3)c3ccc(F)cc3F)CC2)cc1 (racemic),0.0156 µg/mL,1 µg/mL,0.25 µg/mL,0.0625 µg/mL,1 µg/mL,0.0625 µg/mL,1 µg/mL,0.0156 µg/mL
CCCCCCCCCCCC(=O)Nc1ccc(N2CCN(CC(O)(Cn3cncn3)c3ccc(F)cc3F)CC2)cc1 (racemic),0.0625 µg/mL,0.25 µg/mL,1 µg/mL,0.0625 µg/mL,1 µg/mL,0.0625 µg/mL,0.25 µg/mL,0.0156 µg/mL
CCCCCCCCCCCCCCCC(=O)Nc1ccc(N2CCN(CC(O)(Cn3cncn3)c3ccc(F)cc3F)CC2)cc1 (racemic),0.25 µg/mL,1 µg/mL,1 µg/mL,16 µg/mL,> 64 µg/mL,0.25 µg/mL,4 µg/mL,0.25 µg/mL
C[C@@H]1[C@H](O)[C@@H](C)/C=C/C=C/C=C/C=C/C=C/C=C/C=C/[C@H](O[C@@H]2O[C@H](C)[C@@H](O)[C@H](N)[C@@H]2O)C[C@@H]2O[C@](O)(C[C@@H](O)C[C@@H](O)[C@H](O)CC[C@@H](O)C[C@@H](O)CC(=O)O[C@H]1C)C[C@H](O)[C@H]2C(=O)O [AMPHOTERICIN B],1 µg/mL,0.0156 µg/mL,0.0625 µg/mL,1 µg/mL,4 µg/mL,1 µg/mL,16 µg/mL,0.0039 µg/mL

# Second part, the compound after the results:
MIC80 (Candida albicans),MIC80 (Candida parapsilosis),MIC80 (Candida tropicalis),MIC80 (Cryptococcus neoformans),MIC80 (Aspergillus fumigatus),MIC80 (Trichophyton rubrum),MIC80 [1],MIC80 (Nannizzia gypsea),Compound
64 µg/mL,0.0039 µg/mL,0.0039 µg/mL,0.0156 µg/mL,1 µg/mL,0.0039 µg/mL,0.0156 µg/mL,0.0039 µg/mL,O=C(Nc1ccc(N2CCN(CC(O)(Cn3cncn3)c3ccc(F)cc3F)CC2)c(F)c1)C(F)(F)Cl (racemic)
0.0156 µg/mL,0.0039 µg/mL,0.0039 µg/mL,0.0625 µg/mL,1 µg/mL,0.0156 µg/mL,0.25 µg/mL,> 64 µg/mL,O=C(Nc1ccc(N2CCN(CC(O)(Cn3cncn3)c3ccc(F)cc3F)CC2)c(F)c1)C(F)(F)F (racemic)
0.0625 µg/mL,0.0625 µg/mL,0.0625 µg/mL,1 µg/mL,4 µg/mL,0.0625 µg/mL,1 µg/mL,0.25 µg/mL,CCC(=O)Nc1ccc(N2CCN(CC(O)(Cn3cncn3)c3ccc(F)cc3F)CC2)c(F)c1 (racemic)
0.0156 µg/mL,0.0156 µg/mL,0.0156 µg/mL,0.25 µg/mL,1 µg/mL,0.0156 µg/mL,0.25 µg/mL,0.0156 µg/mL,CCCC(=O)Nc1ccc(N2CCN(CC(O)(Cn3cncn3)c3ccc(F)cc3F)CC2)c(F)c1 (racemic)
0.0625 µg/mL,0.25 µg/mL,4 µg/mL,16 µg/mL,> 64 µg/mL,0.0625 µg/mL,1 µg/mL,0.0625 µg/mL,CC(C)C(=O)Nc1ccc(N2CCN(CC(O)(Cn3cncn3)c3ccc(F)cc3F)CC2)c(F)c1 (racemic)
0.0156 µg/mL,0.25 µg/mL,0.25 µg/mL,1 µg/mL,1 µg/mL,0.25 µg/mL,1 µg/mL,0.25 µg/mL,CCCCC(=O)Nc1ccc(N2CCN(CC(O)(Cn3cncn3)c3ccc(F)cc3F)CC2)c(F)c1 (racemic)
0.0156 µg/mL,0.0156 µg/mL,0.0156 µg/mL,0.25 µg/mL,64 µg/mL,0.0156 µg/mL,0.0625 µg/mL,0.0156 µg/mL,CC(C)(C)C(=O)Nc1ccc(N2CCN(CC(O)(Cn3cncn3)c3ccc(F)cc3F)CC2)c(F)c1 (racemic)
0.0039 µg/mL,0.25 µg/mL,0.0625 µg/mL,0.0625 µg/mL,1 µg/mL,0.0156 µg/mL,0.25 µg/mL,0.25 µg/mL,CCCCCC(=O)Nc1ccc(N2CCN(CC(O)(Cn3cncn3)c3ccc(F)cc3F)CC2)c(F)c1 (racemic)
0.00097 µg/mL,0.0625 µg/mL,0.0625 µg/mL,0.0625 µg/mL,1 µg/mL,0.0156 µg/mL,0.25 µg/mL,0.0625 µg/mL,CCCCCCC(=O)Nc1ccc(N2CCN(CC(O)(Cn3cncn3)c3ccc(F)cc3F)CC2)c(F)c1 (racemic)
0.0625 µg/mL,0.0625 µg/mL,0.0625 µg/mL,0.25 µg/mL,1 µg/mL,0.0039 µg/mL,0.25 µg/mL,0.0625 µg/mL,CCCCCCCC(=O)Nc1ccc(N2CCN(CC(O)(Cn3cncn3)c3ccc(F)cc3F)CC2)c(F)c1 (racemic)
0.0156 µg/mL,0.0625 µg/mL,0.0625 µg/mL,1 µg/mL,64 µg/mL,0.0039 µg/mL,0.0625 µg/mL,0.0156 µg/mL,O=C(Cc1ccccc1)Nc1ccc(N2CCN(CC(O)(Cn3cncn3)c3ccc(F)cc3F)CC2)c(F)c1 (racemic)
0.0039 µg/mL,0.0156 µg/mL,0.0156 µg/mL,0.25 µg/mL,4 µg/mL,0.0625 µg/mL,0.0625 µg/mL,0.0625 µg/mL,O=C(CCl)Nc1ccc(N2CCN(CC(O)(Cn3cncn3)c3ccc(F)cc3F)CC2)cc1 (racemic)
0.0625 µg/mL,0.0625 µg/mL,0.0625 µg/mL,1 µg/mL,4 µg/mL,0.25 µg/mL,0.25 µg/mL,1 µg/mL,CC(=O)Nc1ccc(N2CCN(CC(O)(Cn3cncn3)c3ccc(F)cc3F)CC2)c(F)c1 (racemic)
0.0039 µg/mL,0.0156 µg/mL,0.0156 µg/mL,0.0625 µg/mL,1 µg/mL,0.0625 µg/mL,0.0625 µg/mL,0.0156 µg/mL,O=C(CCl)Nc1ccc(N2CCN(CC(O)(Cn3cncn3)c3ccc(F)cc3F)CC2)c(F)c1 (racemic)
